Results taken from PMC6976987 (Molecular Genetics and Metabolism Reports, 2020).
Where two headings read alike, the source gives them in different places.

What was measured:
[1] = system: glucosylceramide synthase; conditions: read-out: in vitro IC50; inhibitor of glucosylceramide synthase; cited from earlier work
Safety assessments = type: in vivo, human
Outline: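 Open-label study in healthy adults. Safety was monitored after a single dose (Day 1), during multiple doses alone (Days 2–8), and during co-dosing (Days 9–15 with the CYP3A/P-gp inhibitor; Days 9–18 with the CYP2D6 inhibitor). Measures: treatment-emergent AEs, clinical labs, vital signs, physical exams, 12-lead ECG, 12 h continuous telemetry. An AE counted as treatment-related if possibly, probably or definitely related to study drug.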

[2] = Paroxetine drug interaction study: eliglustat pharmacokinetics in healthy adults; type: in vivo, human; conditions: for AUC: AUC0-τ; for AUC / AUC(0-inf) / Cmax: mean (SD); for AUC(0-inf): AUC0-∞
Outline: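 Open-label, fixed-sequence study in healthy CYP2D6 non-poor metabolizers. Oral test compound 84 mg, fasted: single dose Day 1, BID Days 2–8, then BID with a strong CYP2D6 inhibitor 30 mg QD Days 9–18. Plasma sampled to 36 h Day 1, 12 h Day 8, 72 h Day 18, plus pre-dose samples. LC-MS/MS, LLOQ 0.5 ng/mL. Non-compartmental PK, tmax as median (min, max); ratios from log-transformed mixed-effects model.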

[3] = type: in vivo, human; conditions: for AUC: AUC0-τ, eliglustat 84 mg BID
Outline: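 Open-label, fixed-sequence study in healthy CYP2D6 non-poor metabolizers. Oral test compound 84 mg, fasted: single dose Day 1, BID Days 2–8, then BID with a strong CYP3A/P-gp inhibitor 400 mg QD Days 9–15. Plasma sampled to 36 h Day 1, 12 h Day 8, 72 h Day 15, plus pre-dose samples. LC-MS/MS, LLOQ 0.2 ng/mL. Non-compartmental PK; ratios from log-transformed mixed-effects model with 90% CI.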

[4] = concomitant dosing of eliglustat with ketoconazole, Days 9 to 15, N = 33
[5] = ketoconazole study (N = 36), whole study
[6] = multiple-dose eliglustat period, Days 2 to 8, N = 34
[7] = CYP2D6 EMs only, eliglustat 84 mg BID with paroxetine 30 mg QD
[8] = CYP2D6 non-PMs, eliglustat 84 mg BID with paroxetine 30 mg QD
[9] = CYP2D6 EMs only, eliglustat 84 mg BID with ketoconazole 400 mg QD
[10] = CYP2D6 non-PMs, eliglustat 84 mg BID with ketoconazole 400 mg QD

CCCCCCCC(=O)N[C@H](CN1CCCC1)[C@H](O)c1ccc2c(c1)OCCO2 [eliglustat]
IC50 [1]: 24 nM | tolerability (Safety assessments; administered alone and with ketoconazole): well tolerated | subjects with dysmenorrhea of moderate intensity (Safety assessments; concomitant dosing of eliglustat with ketoconazole): 3.0% | number of AEs (Safety assessments; [4]): 33 AEs | subjects with AEs (Safety assessments; [4]): 48.5% | subjects reporting AEs related to eliglustat (Safety assessments; concomitant dosing with ketoconazole, N = 33): 36.4% | subjects reporting AEs possibly related to both eliglustat and ketoconazole (Safety assessments; concomitant dosing, N = 33): 33.3% | subjects reporting treatment-related AEs (Safety assessments; following a single dose of eliglustat, Day 1, N = 36): 5.6% | QTcF interval prolongation (Safety assessments; ketoconazole study): no clinically significant prolongations of QTcF interval | Any adverse event (AE), number of events (Safety assessments; [5]): 58 N | Any adverse event (AE), number of subjects (Safety assessments; [5]): 20 (55.6%) N (%) | Any treatment-related AE, number of events (Safety assessments; [5]): 45 N | Any treatment-related AE, number of subjects (Safety assessments; [5]): 15 (41.7%) N (%) | Discontinuations due to AE, number of events (Safety assessments; [5]): 0 N | Discontinuations due to AE, number of subjects (Safety assessments; [5]): 0 (0.0%) N (%) | Serious AEs, number of events (Safety assessments; [5]): 0 N | Serious AEs, number of subjects (Safety assessments; [5]): 0 (0.0%) N (%) | Severe AEs, number of events (Safety assessments; [5]): 0 N | Severe AEs, number of subjects (Safety assessments; [5]): 0 (0.0%) N (%) | subjects with dysmenorrhea of moderate intensity (Safety assessments; multiple-dose eliglustat): 2.9% | number of AEs (Safety assessments; [6]): 21 AEs | subjects with AEs (Safety assessments; [6]): 32.4% | subjects reporting treatment-related AEs (Safety assessments; multiple-dose eliglustat, N = 34): 23.5% | subjects with headache of moderate intensity (Safety assessments; multiple-dose eliglustat, possibly related to eliglustat, unlikely related to ketoconazole): 2.9% | increase in eliglustat AUC0-τ compared to eliglustat alone [2, 7]: 8.4 fold | increase in eliglustat Cmax compared to eliglustat alone [2, 7]: 7.0 fold | increase in eliglustat AUC0-τ (exposure) compared to eliglustat alone [2, 8]: 8.9 fold | increase in eliglustat Cmax compared to eliglustat alone [2, 8]: 7.3 fold | Ratio (%) of geometric least squares mean, AUC0-t ([2]; all subjects, multiple dose, test 30 mg paroxetine oral QD + 84 mg eliglustat oral BID (N = 33) vs reference 84 mg eliglustat oral BID alone (N = 34), 0 to 12 h): 8.93% | Ratio (%) of geometric least squares mean, Cmax ([2]; all subjects, multiple dose, test 30 mg paroxetine oral QD + 84 mg eliglustat oral BID (N = 33) vs reference 84 mg eliglustat oral BID alone (N = 36)): 7.31% | Tmax ([2]; eliglustat 84 mg BID, Days 2 to 8, all (N = 36), median (minimum, maximum)): 2.0 (0.5–3.0) h | Tmax ([2]; human, plasma, oral, 84 mg): 2 h | half-life ([2]; human, plasma, oral, 84 mg): 4.2 h | AUC ([2]; human, plasma, oral, 84 mg, eliglustat 84 mg BID, Days 2 to 8, CYP2D6 EMs only (N = 33), 0 to 12 h): 120 ng·h/mL | AUC ([2]; human, plasma, oral, 84 mg, eliglustat 84 mg BID, Days 2 to 8, all (N = 34), 0 to 12 h): 120 ng·h/mL | AUC(0-inf) ([2]; human, plasma, oral, 84 mg, eliglustat 84 mg single dose, Day 1, CYP2D6 EMs only (N = 28)): 77.4 ng·h/mL | AUC(0-inf) ([2]; human, plasma, oral, 84 mg, eliglustat 84 mg single dose, Day 1, all (N = 30)): 78.1 ng·h/mL | Cmax ([2]; human, plasma, oral, 84 mg, eliglustat 84 mg BID, Days 2 to 8, CYP2D6 EMs only (N = 33)): 19.4 ng/mL | Cmax ([2]; human, plasma, oral, 84 mg, eliglustat 84 mg BID, Days 2 to 8, all (N = 36)): 19.3 ng/mL | Cmax ([2]; human, plasma, oral, 84 mg, eliglustat 84 mg single dose, Day 1, CYP2D6 EMs only (N = 33)): 10.9 ng/mL | Cmax ([2]; human, plasma, oral, 84 mg, eliglustat 84 mg single dose, Day 1, all (N = 36)): 10.7 ng/mL | AUC ([2]; human, plasma, oral, eliglustat 84 mg BID + paroxetine 30 mg QD, Days 9 to 18, CYP2D6 EMs only (N = 30), 0 to 12 h): 847 ng·h/mL | Cmax ([2]; human, plasma, oral, eliglustat 84 mg BID + paroxetine 30 mg QD, Days 9 to 18, CYP2D6 EMs only (N = 30)): 110 ng/mL | Cmax ([2]; human, plasma, oral, eliglustat 84 mg BID + paroxetine 30 mg QD, Days 9 to 18, all (N = 33)): 110 ng/mL | increase in eliglustat AUC0-τ compared to eliglustat alone [3, 9]: 4.4 fold | increase in eliglustat Cmax compared to eliglustat alone [3, 9]: 4.0 fold | increase in eliglustat AUC0-τ (exposure) compared to eliglustat alone [3, 10]: 4.3 fold | increase in eliglustat Cmax compared to eliglustat alone [3, 10]: 3.8 fold | Ratio (%) of geometric least squares mean, Cmax ([3]; all subjects, multiple dose, test 400 mg ketoconazole oral QD + 84 mg eliglustat oral BID (N = 33) vs reference 84 mg eliglustat oral BID alone (N = 33)): 3.84% | Ratio (%) of geometric least squares mean, AUC0-t ([3]; all subjects, multiple dose, test 400 mg ketoconazole oral QD + 84 mg eliglustat oral BID (N = 33) vs reference 84 mg eliglustat oral BID alone (N = 33), 0 to 12 h): 4.27% | increase in eliglustat exposure ([3]; co-administered with ketoconazole (discussion, rounded)): 4 fold | half-life ([3]; human, plasma, oral, 84 mg): 5.1 h | AUC ([3]; human, plasma, oral, 84 mg, Days 2 to 8, CYP2D6 EMs only (N = 31), 0 to 12 h, mean (SD)): 119 ng·h/mL | AUC ([3]; human, plasma, oral, 84 mg, Days 2 to 8, all (N = 33), 0 to 12 h, mean (SD)): 113 ng·h/mL | AUC(0-inf) ([3]; human, plasma, oral, 84 mg, AUC0-∞, eliglustat 84 mg single dose, Day 1, CYP2D6 EMs only (N = 32), mean (SD)): 77.2 ng·h/mL
